Test results from publication PMC6811699 (Stem Cells Translational Medicine, 2019).

Experiments:
[1] = tested on: induced sensory neuron cells (iSNs); test: Resazurin reduction cell viability assay; assay type: cell-based; details: Homo sapiens, 48 h, read-out: Detected cell viability IC50
In short: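 iSNs were specified and matured, reseeded into 96‑well plates, and dosed 24 hours later. Compounds were given as four 10‑fold dilutions, 0.01–10 μM final, with 0.1% DMSO final, in quadruplicate wells, for 48 hours. Medium was then replaced with 10 μg/ml resazurin in snMat medium for 2 hours at 37°C, 5% CO₂. Fluorescence was read at 544/590 nm. There were three biological replicates, reported as mean ± SEM, and IC50 came from the dose–response.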

[2] = tested on: induced sensory neuron cells (iSNs); test: High-content imaging, neurite length analysis; assay type: cell-based, human; details: 48 hours, 0.01–10 μM, treated 24 hours after seeding
In short: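 iSNs from blood-derived neural precursors, specified (DAPT, SU5402, CHIR99021) then matured (BDNF, GDNF, NGF, NT-3, ascorbic acid, forskolin), reseeded to 96-well plates; dosed 24 h later, 10-fold dilutions, 0.01–10 μM, 0.1% DMSO final, quadruplicate wells, 48 h.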

[3] = read-out: Reported neurite length IC50; literature values; cited from earlier work
patients = details: cited from earlier work
iSNs = test: Calcium imaging; assay type: cell-based, human; details: iSNs from adult nonmobilized PB, 30 μM α,β-meATP
In short: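 Mature iSNs were loaded with Fluo‑4‑AM for 1 hour at room temperature, then de‑esterified for 45 minutes. They were washed and kept in Hanks' balanced salt solution with 25 mM HEPES and 5.5 mM glucose. Agonists diluted in this buffer were applied at final 30 μM α,β‑meATP or 1 μM capsaicin to day‑7 iSNs in 96‑well plates. Peak calcium flux was recorded by epifluorescence microscopy with a xenon arc lamp.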

SMILES	IC50 [1] [nM]	effect on neurite length / neurite degeneration [2]	IC50 [3] [nM]	NP incidence (patients)	Neurotoxic dose in patients (patients)	cytosolic calcium response (iSNs)
CC(=O)O[C@H]1C(=O)[C@@]2(C)[C@H]([C@H](OC(=O)c3ccccc3)[C@]3(O)C[C@H](OC(=O)[C@H](O)[C@@H](NC(=O)c4ccccc4)c4ccccc4)C(C)=C1C3(C)C)[C@]1(OC(C)=O)CO[C@@H]1C[C@@H]2O [Taxol, Paclitaxel]	7400	reduced neurite length in the absence of cytotoxicity	5.6 to 10	–	–	–
CC[C@]1(O)C[C@H]2CN(CCc3c([nH]c4ccccc34)[C@@](C(=O)OC)(c3cc4c(cc3OC)N(C=O)[C@H]3[C@@](O)(C(=O)OC)[C@H](OC(C)=O)[C@]5(CC)C=CCN6CC[C@]43[C@@H]65)C2)C1 [Vincristine]	600	reduced neurite length in the absence of cytotoxicity	–	Up to 20%	5–15 mg/m^2	–
N.N.[Cl][Pt][Cl] [Cisplatin]	–	reduced neurite length in the absence of cytotoxicity	> 100000	70–100%	–	–
CC(C)C[C@H](NC(=O)[C@H](Cc1ccccc1)NC(=O)c1cnccn1)B(O)O [Bortezomib]	1000	neurite degeneration only at the highest tested concentrations	> 100000	20–30%	30 mg/m^2	–
Nc1ncnc2c1ncn2[C@@H]1O[C@H](COP(=O)(O)CP(=O)(O)OP(=O)(O)O)[C@@H](O)[C@H]1O [α,β‐meATP, α,β‐methylene‐ATP]	–	–	–	–	–	robust elevation of cytosolic calcium
COc1cc([C@@H]2c3cc4c(cc3[C@@H](O[C@@H]3O[C@@H]5CO[C@@H](C)O[C@H]5[C@H](O)[C@H]3O)[C@H]3COC(=O)[C@H]23)OCO4)cc(OC)c1O [Etoposide]	–	reduced neurite length in the absence of cytotoxicity	360	–	–	–
